Only some compounds are listed: those with a hit (about 1.3% of all), similar ones and a draw of the others.
PAD4 inh: inhibitors of human PAD4; AID 485272; recombinant PAD4, RCA probe fluorescence polarization; inhibition, % at 6.36 µM; hit rate 0.41% among 330,000; Q9UM07;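 active = percent inhibition above a cutoff equal to the mean of all tested compounds plus 3 SD, cut at about 15% in these data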
RBBP9 inhibitor: inhibitors of human serine hydrolase RBBP9 | O75884 | AID 1515 | inhibition, % at 7.94 µM | recombinant RBBP9, FP-Rh probe fluorescence polarization | hit rate 0.2% among 220,000;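 active = inhibition above the campaign mean of all tested compounds plus 3 SD, cut at about 14% in these data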
Target sequence (O75884 whole entry, looked up): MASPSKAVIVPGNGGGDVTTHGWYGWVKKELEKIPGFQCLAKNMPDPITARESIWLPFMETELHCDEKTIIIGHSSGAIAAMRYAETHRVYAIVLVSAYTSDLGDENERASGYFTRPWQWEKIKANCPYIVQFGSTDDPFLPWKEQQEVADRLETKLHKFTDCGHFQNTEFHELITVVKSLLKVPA
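Test system: recombinant human RBBP9. Quantity: 2.5 µM RBBP9 dispensing solution, before mixing. Detection: FP readout at 525/598 nm. Reagent: Serine-hydrolase probe FP-Rh, 375 nM pre-mixing. Measure: % inhibition. Control set: DMSO-treated enzyme wells and wells lacking RBBP9. Buffer or medium: Tris-NaCl-Pluronic buffer, pH 8.0. Times: preincubation 30 min plus labeling 45 min at 25 °C.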
PME-1 inh: blocks human protein phosphatase methylesterase 1; recombinant PME-1, FP-Rh probe fluorescence polarization; inhibition, % at 5.9 µM; AID 2130; hit rate 0.53% among 320,000; Q9Y570;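 active = inhibition above the campaign mean of all compounds plus 3 SD, cut at about 26% in these data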;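 note: competitive labeling of PME-1 active site by serine hydrolase directed probe; inhibitors block probe labeling so polarization falls and inhibition rises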
LYPLA1 counter: blocks human lysophospholipase 1, a PME1 counter-screen; recombinant LYPLA1, FP-Rh probe fluorescence polarization; inhibition, % at 5.9 µM; hit rate 0.16% among 320,000;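 active = inhibition above the mean of all tested compounds plus 3 SD, set per campaign, cut at about 14% in these data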;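 note: inhibitors block serine hydrolase probe labeling of LYPLA1 so polarization falls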
Target sequence (O75608 whole entry, looked up): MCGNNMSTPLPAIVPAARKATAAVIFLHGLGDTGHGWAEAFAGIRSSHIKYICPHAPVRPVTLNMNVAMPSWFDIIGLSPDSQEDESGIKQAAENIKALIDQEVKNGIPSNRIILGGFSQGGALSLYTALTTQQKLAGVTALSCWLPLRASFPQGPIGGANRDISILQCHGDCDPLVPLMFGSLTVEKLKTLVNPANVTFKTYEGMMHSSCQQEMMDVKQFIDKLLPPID
Fam108B counter: blocks mouse Fam108B hydrolase in RBBP9 counter-screen. hit rate 0.33% among 300,000. inhibition, % at 9.51 µM. AID 1947. recombinant Fam108B, FP-Rh probe fluorescence polarization;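 active = inhibition above the screen mean inhibition plus 3 SD, computed separately per campaign, cut at about 18% in these data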;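 note: inhibitors lower polarization as less probe binds the enzyme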
LYPLA2 inh: counter-screen for PME1 inhibitors: inhibitors of human LYPLA2; AID 2177; O95372; hit rate 0.38% among 320,000; recombinant LYPLA2, FP-Rh probe fluorescence polarization; inhibition, % at 5.9 µM;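 active = inhibition above the screen-wide mean plus 3 SD, limit set per campaign, cut at about 26% in these data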
Target sequence (O95372 whole entry, looked up): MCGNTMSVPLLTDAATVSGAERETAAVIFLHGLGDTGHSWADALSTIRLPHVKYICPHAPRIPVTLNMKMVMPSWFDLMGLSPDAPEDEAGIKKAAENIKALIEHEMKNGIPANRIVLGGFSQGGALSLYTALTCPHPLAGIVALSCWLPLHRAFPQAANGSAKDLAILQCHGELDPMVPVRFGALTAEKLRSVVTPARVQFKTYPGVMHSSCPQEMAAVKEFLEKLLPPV
Large screens that a line does not name were inactive.

CCc1ccc2c(CC(=O)Nc3cccc(S(=O)(=O)N4CCOCC4)c3)coc2c1	none (no result: RBBP9 inhibitor, Fam108B counter)
COc1ccccc1C(=O)NCCC(=O)Nc1cccc(S(=O)(=O)N2CCCC2)c1	none (no result: RBBP9 inhibitor, Fam108B counter)
COCCN(C(=O)COC(=O)CSc1ccccc1)c1c(N)n(Cc2ccccc2)c(=O)[nH]c1=O	none (no result: RBBP9 inhibitor)
CCCCn1c(/C=N/Nc2nc3ccccc3[nH]2)nc2ccccc21	PME-1 inh 52
O=C1NCCCCC1NS(=O)(=O)c1ccc(Cl)cc1 (stereo not drawn)	none (no result: RBBP9 inhibitor)
COc1cccc(NC(=O)Nc2ccc3c(c2)N(C)C(=O)CS3)c1	PME-1 inh 32
CCc1ccc(NC(=O)Nc2cccs2)cc1	PME-1 inh 34
O=C(NC1CCCc2ccccc21)C1CCN(S(=O)(=O)c2ccccc2F)CC1 (stereo not drawn)	PME-1 inh 58
Nc1ccc(N2CCCCCC2)cc1	PAD4 inh 43
CCOc1ccc(/C=C2\SC(=S)N(C(C(=O)O)c3ccccc3)C2=O)cc1OC (stereo not drawn)	PME-1 inh 35
CCCOc1ccc(Oc2ccc(S(=O)(=O)N3CCN(C)CC3)cn2)cc1	none (no result: RBBP9 inhibitor)
COc1ccc(-c2cc(=O)n(-c3ccc([N+](=O)[O-])cc3)[nH]2)cc1	PAD4 inh 36
Cc1cc(SCC(=O)N/N=C/c2ccc(O)c(O)c2O)c(C)cc1Br	PME-1 inh 31
Cc1cccc(Oc2cc(N)cc([N+](=O)[O-])c2)c1	LYPLA2 inh 31
Cc1nc(Cl)sc1C(=O)Nc1cccc(Cl)c1	none (no result: RBBP9 inhibitor)
COc1ccc(C2=NN(C(=O)c3ccccc3)C(c3ccc(OC)c(OC)c3)C2)c(OC(C)=O)c1 (stereo not drawn)	none (no result: RBBP9 inhibitor)
O=C(Nc1ccnc(=O)[nH]1)c1sc2ccccc2c1Cl	none
COc1ccccc1C(=O)NCCC(=O)N1CCN(c2cccc(C(F)(F)F)c2)CC1	none (no result: RBBP9 inhibitor)
CCOc1ccc2nc(SCC(=O)Nc3ccc4c(c3)OCCO4)[nH]c2c1	PME-1 inh 27
Cn1c2ccccc2c2cc(/C=N/NC(=O)c3ccc(N)cc3)ccc21	PME-1 inh 40 (no result: RBBP9 inhibitor)
Cc1cc([N+](=O)[O-])ccc1-c1ccc(C2Nc3ccccc3C(=O)N2O)o1 (stereo not drawn)	PME-1 inh 37
CCCn1c(CCC(=O)Nc2ccccc2Cc2ccccc2)nc2cc(S(=O)(=O)N3CCOCC3)ccc21	PME-1 inh 37
COc1ccc(-c2[nH]c(-c3ccc(SC)cc3)nc2SCC(=O)Nc2nccs2)cc1	PME-1 inh 70, Fam108B counter 36
COc1ccc(/C=c2\s/c(=C/C(=O)c3ccc(C)cc3)[nH]c2=O)c(OC)c1	PME-1 inh 27
COc1ccccc1OCCC(=O)OCC(=O)NCc1ccc(F)cc1	none (no result: RBBP9 inhibitor, PME-1 inh, LYPLA1 counter, Fam108B counter, LYPLA2 inh)
COc1cc2c(cc1NC(=O)c1cccnc1)oc1ccccc12	PME-1 inh 28
CCC(CC)C(=O)NCc1ccc2c(c1)cc(C)n2C	none
CCOC(=O)C1(C)/C(=N/Nc2ccc(S(N)(=O)=O)cc2)C(=O)C(=O)N1c1ccccc1 (stereo not drawn)	none
O=C(NNC(=O)c1sccc1-n1cccc1)c1cccc(Cl)c1	none
COc1ccc2[nH]c3c4c(ccc3c2c1)C(=O)C=CC4=O	RBBP9 inhibitor 84 (no result: PAD4 inh, PME-1 inh, LYPLA1 counter, Fam108B counter, LYPLA2 inh)
CCOC(=O)c1c(C)n(-c2ccc(C)cc2)c2c(C(C(C)=O)C(=O)O)c(Br)c(O)c(O)c12 (stereo not drawn)	none
CCOc1cc(N(CC)CC)ccc1/C=C(/C#N)c1nc2ccccc2[nH]1	PME-1 inh 30
CCCCN(CCCC)CCNC(=O)c1cn(CC)c2ccc(S(=O)(=O)N(C)C3CCCCC3)cc2c1=O	PME-1 inh 82 (no result: RBBP9 inhibitor)
C/C(COc1ccccc1)=N\NC(=O)c1nnn(-c2nonc2N)c1CSc1ccccc1	none (no result: RBBP9 inhibitor)
O=[N+]([O-])c1ccc(-c2ccc(C=Nc3cccc4ccccc34)o2)cc1	PAD4 inh 24
CC(C)C(=O)N(c1ccc2oc(=O)sc2c1)S(=O)(=O)c1cccs1	none
CCn1cc(C(=O)NCCCN2CCCC(C)C2)c(=O)c2cc(S(=O)(=O)N(C)C3CCCCC3)ccc21 (stereo not drawn)	PME-1 inh 52 (no result: RBBP9 inhibitor)
CCOc1ccc(C=Nc2cccc3ncccc23)cc1	none
O=C1CC(N(O)c2ccccc2)C(=O)N1c1ccc(Cl)c(Cl)c1 (stereo not drawn)	PAD4 inh 17
Cc1ccc(NC(=S)N=Nc2c(O)[nH]c3ccccc23)cc1	none
Cc1cccc(C(=O)O)c1NC(=O)Cc1cccc2ccccc12	none (no result: RBBP9 inhibitor)
COc1cccc(C2NC(=O)CCC2[N+](=O)[O-])c1OC (stereo not drawn)	none (no result: RBBP9 inhibitor)
O=C(CN1CCN(C(=O)c2cncn2-c2ccccc2)CC1)Nc1ccccc1Cl	none (no result: RBBP9 inhibitor, Fam108B counter)
COc1cccc2c(=O)cc(C)n(CC(=O)Nc3cccc(C)c3)c12	none
Cn1nccc1C(=O)N1CCN(c2cccc(C(F)(F)F)c2)CC1	none (no result: RBBP9 inhibitor)
O=C(CN1CCN(S(=O)(=O)c2ccc(Br)cc2)CC1)N/N=C/c1cc([N+](=O)[O-])ccc1Cl	PME-1 inh 27
O=[N+]([O-])c1ccc(Sc2cccc3cccnc23)c([N+](=O)[O-])c1	none
O=C(OCn1ncc(Br)c(Br)c1=O)c1c(F)cccc1F	PAD4 inh 22
CCCCN(CC)CCCNC(=O)c1cn(C)c2ccc(S(=O)(=O)N(C)C3CCCCC3)cc2c1=O	PME-1 inh 40 (no result: RBBP9 inhibitor)
CC(=O)N1CC(C)Sc2ccc(S(=O)(=O)NCCc3cccc(C)c3)cc21 (stereo not drawn)	none (no result: RBBP9 inhibitor)
Cc1[nH]c2ccccc2c1/C=C/c1nc2ccccc2c(=O)n1CCO	PME-1 inh 70
CC1CCN(C(=O)CCc2ccc(Oc3cc([N+](=O)[O-])cc([N+](=O)[O-])c3)cc2)CC1	LYPLA2 inh 37
CC(C)CCN1C(=O)c2cccc3c(N)ccc(c23)C1=O	PAD4 inh 24 (no result: RBBP9 inhibitor)
O=C(O)CC1(CC(=O)Nc2ccc3c(c2)OCCCO3)CCCCC1	none
C/C(=N/NC(=O)CCCOc1ccc(Cl)cc1Cl)c1ccc(C)o1	none
O=C(CN1CCN(S(=O)(=O)c2ccc(Br)cc2)CC1)N/N=C/c1ccc(Cl)c([N+](=O)[O-])c1	none
CCC(C)(C)n1nnnc1C(c1ccc(C)cc1)N1CCN(Cc2ccc3c(c2)OCO3)CC1 (stereo not drawn)	none
CCOc1ccc(/C=C2\CCCc3c2nc2ccccc2c3C(=O)O)cc1OC	PAD4 inh 27 (no result: RBBP9 inhibitor)
CCOc1cc(Br)c(/C=C2/C(=O)N(C)C(=S)N2CC(=O)OC)cc1OC	none
C=CCn1c(SCC(=O)N2CCOCC2)nnc1C(C)NC(=O)c1ccccc1 (stereo not drawn)	none (no result: RBBP9 inhibitor)
COc1cc2c(C#N)c(N3CCN(c4ccccc4OC)CC3)nc(N)c2c(N)n1	PME-1 inh 73
COc1cc2c(c(OC)c1OC)-c1ccc(NC(=O)c3ccc(F)cc3)c(=O)cc1[C@@H](NC(C)=O)CC2	PME-1 inh 31, Fam108B counter 25 (no result: RBBP9 inhibitor)
